# Assays:
# Details in all cases: in vivo
# [1] = organism: Rattus norvegicus; assay: Biodistribution of Gd-LDTA (conjugated with galactose BSA) protein using [111In]- in mature female Sprague-Dawley rat bone after injecting for 24 hour.; assay type: ADME, organism-based, Bone element
# Method in brief: (§1)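 Conjugate of SCN-LDTPA with BSA, mannosylated BSA or galactosylated BSA (10 equiv chelate, pH 9 bicine, RT 24 h; FPLC-purified) was labelled with 340 μCi 111In acetate at pH 5.5 for 45 min. It was then gel-filtered (Biospin-6) and checked for purity by FPLC. Mature female Sprague-Dawley rats received 19 μg of conjugate. Four rats per time point (1, 4, 24, 48 h) were killed; blood, liver, bone, kidney and colon were taken and %ID/organ was calculated.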
# [2] = organism: Rattus norvegicus; assay: Biodistribution of Gd-DTA (conjugated with BSA)protein using [111In]- in mature female Sprague-Dawley rat liver after injecting for 4 hour.; assay type: ADME, organism-based; method in brief: as §1
# [3] = organism: Rattus norvegicus; assay: Biodistribution of Gd-LDTA (conjugated with mannose BSA) protein using [111In]- in mature female Sprague-Dawley rat liver after injecting for 48 hour.; assay type: ADME, organism-based
# [4] = organism: Rattus norvegicus; assay: Biodistribution of Gd-DTA (conjugated with BSA)protein using [111In]- in mature female Sprague-Dawley rat liver after injecting for 24 hour.; assay type: ADME, organism-based; method in brief: as §1
# [5] = organism: Rattus norvegicus; assay: Biodistribution of Gd-LDTA (conjugated with galactose BSA) protein using [111In]- in mature female Sprague-Dawley rat bone marrow after injecting for 24 hour.; assay type: ADME, organism-based
# [6] = organism: Rattus norvegicus; assay: Biodistribution of Gd-DTA (conjugated with BSA)protein using [111In]- in mature female Sprague-Dawley rat liver after injecting for 1 hour.; assay type: ADME, organism-based; method in brief: as §1
# [7] = organism: Rattus norvegicus; assay: Biodistribution of Gd-DTA (conjugated with BSA)protein using [153Gd]- in mature female Sprague-Dawley rat bone marrow after injecting for 24 hour.
# [8] = organism: Rattus norvegicus; assay: Biodistribution of Gd-LDTA (conjugated with mannose BSA) protein using [111In]- in mature female Sprague-Dawley rat kidney after injecting for 48 hour.; assay type: ADME, organism-based
# [9] = organism: Rattus norvegicus; assay: Biodistribution of Gd-DTA (conjugated with BSA)protein using [111In]- in mature female Sprague-Dawley rat liver after injecting for 48 hour.; assay type: ADME, organism-based; method in brief: as §1
# [10] = organism: Rattus norvegicus; assay: Biodistribution of Gd-LDTA (conjugated with mannose BSA) protein using [111In]- in mature female Sprague-Dawley rat colon after injecting for 96 hour.; assay type: ADME, organism-based
# [11] = organism: Rattus norvegicus; assay: Biodistribution of In-LDTA (conjugated with BSA) protein using [111In]- in mature female Sprague-Dawley rat blood after injecting for 4 hour.; assay type: ADME, organism-based
# Method in brief: (§2)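 SCN-LDTPA was coupled (pH 9 bicine, 24 h, RT) to BSA, mannosylated BSA or galactosylated BSA and FPLC-purified. The conjugate (400 μg) was labeled with 340 μCi 111In acetate at pH 5.5 for 45 min and gel-filtered. Mature female Sprague-Dawley rats received 19 μg of conjugate; four rats per time point. Blood, liver, bone, kidney and colon were taken and reported as %ID/organ.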
# [12] = organism: Rattus norvegicus; assay: Biodistribution of Gd-DTA (conjugated with BSA)protein using [111In]- in mature female Sprague-Dawley rat blood after injecting for 48 hour.; assay type: ADME, organism-based; method in brief: as §1
# [13] = organism: Rattus norvegicus; assay: Biodistribution of In-LDTA (conjugated with galactose BSA)protein using [111In]- in mature female Sprague-Dawley rat bone after injecting for 48 hour.; assay type: ADME, organism-based, Bone element; method in brief: as §2
# [14] = organism: Rattus norvegicus; assay: Biodistribution of In-LDTA (conjugated with BSA)protein using [111In]- in mature female Sprague-Dawley rat colon after injecting for 24 hour.; assay type: ADME, organism-based; method in brief: as §2
# [15] = organism: Rattus norvegicus; assay: Biodistribution of Gd-LDTA (conjugated with mannose BSA) protein using [111In]- in mature female Sprague-Dawley rat blood after injecting for 48 hour.; assay type: ADME, organism-based; method in brief: as §1
# [16] = organism: Rattus norvegicus; assay: Biodistribution of Gd-DTA (conjugated with BSA)protein using [111In]- in mature female Sprague-Dawley rat bone after injecting for 1 hour.; assay type: ADME, organism-based, Bone element; method in brief: as §1
# [17] = organism: Rattus norvegicus; assay: Biodistribution of In-LDTA (conjugated with galactose BSA)protein using [111In]- in mature female Sprague-Dawley rat kidney after injecting for 24 hour.; assay type: ADME, organism-based; method in brief: as §2
# [18] = organism: Rattus norvegicus; assay: Biodistribution of Gd-LDTA (conjugated with galactose BSA) protein using [111In]- in mature female Sprague-Dawley rat blood after injecting for 1 hour.; assay type: ADME, organism-based; method in brief: as §1
# [19] = organism: Rattus norvegicus; assay: Biodistribution of Gd-LDTA (conjugated with galactose BSA) protein using [111In]- in mature female Sprague-Dawley rat liver after injecting for 4 hour.; assay type: ADME, organism-based; method in brief: as §1
# [20] = organism: Rattus norvegicus; assay: Biodistribution of Gd-DTA (conjugated with BSA)protein using [111In]- in mature female Sprague-Dawley rat bone after injecting for 4 hour.; assay type: ADME, organism-based, Bone element; method in brief: as §1
# [21] = organism: Rattus norvegicus; assay: Biodistribution of Gd-LDTA (conjugated with mannose BSA) protein using [111In]- in mature female Sprague-Dawley rat colon after injecting for 24 hour.; assay type: ADME, organism-based; method in brief: as §1
# [22] = organism: Rattus norvegicus; assay: Biodistribution of In-LDTA (conjugated with galactose BSA)protein using [111In]- in mature female Sprague-Dawley rat liver after injecting for 1 hour.; assay type: ADME, organism-based; method in brief: as §2
# [23] = organism: Rattus norvegicus; assay: Biodistribution of Gd-DTA (conjugated with BSA) protein using [111In]- in mature female Sprague-Dawley rat colon after injecting for 48 hour.; assay type: ADME, organism-based; method in brief: as §1
# [24] = organism: Rattus norvegicus; assay: Biodistribution of In-LDTA (conjugated with mannoseBSA)protein using [111In]- in mature female Sprague-Dawley rat blood after injecting for 24 hour.; assay type: ADME, organism-based; method in brief: as §2
# [25] = organism: Rattus norvegicus; assay: Biodistribution of Gd-LDTA (conjugated with galactose BSA) protein using [111In]- in mature female Sprague-Dawley rat kidney after injecting for 4 hour.; assay type: ADME, organism-based; method in brief: as §1
# [26] = organism: Rattus norvegicus; assay: Biodistribution of In-LDTA (conjugated with BSA) protein using [111In]- in mature female Sprague-Dawley rat colon after injecting for 1 hour.; assay type: ADME, organism-based; method in brief: as §2
# [27] = organism: Rattus norvegicus; assay: Biodistribution of In-LDTA (conjugated with mannoseBSA) protein using [111In]- in mature female Sprague-Dawley rat bone after injecting for 48 hour.; assay type: ADME, organism-based, Bone element; method in brief: as §2
# [28] = organism: Rattus norvegicus; assay: Biodistribution of In-LDTA (conjugated with mannoseBSA) protein using [111In]- in mature female Sprague-Dawley rat kidney after injecting for 48 hour.; assay type: ADME, organism-based; method in brief: as §2
# [29] = organism: Rattus norvegicus; assay: Biodistribution of Gd-LDTA (conjugated with mannose BSA) protein using [111In]- in mature female Sprague-Dawley rat liver after injecting for 1 hour.; assay type: ADME, organism-based
# [30] = organism: Rattus norvegicus; assay: Biodistribution of In-LDTA (conjugated with mannoseBSA) protein using [111In]- in mature female Sprague-Dawley rat liver after injecting for 24 hour.; assay type: ADME, organism-based; method in brief: as §2
# [31] = organism: Rattus norvegicus; assay: Biodistribution of Gd-DTA (conjugated with BSA)protein using [111In]- in mature female Sprague-Dawley rat colon after injecting for 1 hour.; assay type: ADME, organism-based; method in brief: as §1
# [32] = organism: Rattus norvegicus; assay: Biodistribution of Gd-LDTA (conjugated with galactose BSA) protein using [111In]- in mature female Sprague-Dawley rat kidney after injecting for 1 hour.; assay type: ADME, organism-based; method in brief: as §1
# [33] = organism: Rattus norvegicus; assay: Biodistribution of Gd-LDTA (conjugated with galactose BSA) protein using [111In]- in mature female Sprague-Dawley rat kidney after injecting for 24 hour.; assay type: ADME, organism-based; method in brief: as §1
# [34] = organism: Rattus norvegicus; assay: Biodistribution of Gd-DTA (conjugated with BSA)protein using [153Gd]- in mature female Sprague-Dawley rat bone after injecting for 96 hour.
# [35] = organism: Rattus norvegicus; assay: Biodistribution of In-LDTA (conjugated with galactose BSA)protein using [111In]- in mature female Sprague-Dawley rat kidney after injecting for 4 hour.; assay type: ADME, organism-based; method in brief: as §2
# [36] = organism: Rattus norvegicus; assay: Biodistribution of In-LDTA protein using [111In]- in mature female Sprague-Dawley rat blood after injecting for 1 hour.; assay type: ADME, organism-based; method in brief: as §2
smiles,measurement,setting,value
Nc1ccc(CC(C(=O)O)N(CCN(CC(=O)O)CC(=O)O)CCN(CC(=O)O)CC(=O)O)cc1 (stereo unspecified),ID/organ,[1],7.01%
same,ID/organ,[2],18.6%
same,ID/organ,[3],35%
same,ID/organ,[4],20%
same,ID/organ,[5],0.04%
same,ID/organ,[6],14.2%
same,ID/organ,[7],3.07%
same,ID/organ,[8],0.379%
same,ID/organ,[9],17.4%
same,ID/organ,[10],0.241%
same,ID/organ,[11],53.8%
same,ID/organ,[12],3.37%
same,ID/organ,[13],0.29%
same,ID/organ,[14],9.4%
same,ID/organ,[15],0.04%
same,ID/organ,[16],18.1%
same,ID/organ,[17],0.112%
same,ID/organ,[18],0.207%
same,ID/organ,[19],86.1%
same,ID/organ,[20],22.3%
same,ID/organ,[21],0.403%
same,ID/organ,[22],99.7%
same,ID/organ,[23],2.37%
same,ID/organ,[24],0.129%
same,ID/organ,[25],0.105%
same,ID/organ,[26],0.86%
same,ID/organ,[27],9.84%
same,ID/organ,[28],0.465%
same,ID/organ,[29],70.2%
same,ID/organ,[30],75.2%
same,ID/organ,[31],0.952%
same,ID/organ,[32],0.114%
same,ID/organ,[33],0.14%
same,ID/organ,[34],44.6%
same,ID/organ,[35],0.0688%
same,ID/organ,[36],61.3%
